Results from ChEMBL document CHEMBL4837248, “Discovery and SAR Evolution of Pyrazole Azabicyclo[3.2.1]octane Sulfonamides as a Novel Class of Non-Covalent N-Acylethanolamine-Hydrolyzing Acid Amidase (NAAA) Inhibitors for Oral Administration” (J Med Chem, 2021).
Calls of active or inactive are those of the source. The rule behind the calls is not given here.

Biological target: T1, N-acylethanolamine-hydrolyzing acid amidase (Homo sapiens) (UniProt Q02083)
T1 sequence (whole entry): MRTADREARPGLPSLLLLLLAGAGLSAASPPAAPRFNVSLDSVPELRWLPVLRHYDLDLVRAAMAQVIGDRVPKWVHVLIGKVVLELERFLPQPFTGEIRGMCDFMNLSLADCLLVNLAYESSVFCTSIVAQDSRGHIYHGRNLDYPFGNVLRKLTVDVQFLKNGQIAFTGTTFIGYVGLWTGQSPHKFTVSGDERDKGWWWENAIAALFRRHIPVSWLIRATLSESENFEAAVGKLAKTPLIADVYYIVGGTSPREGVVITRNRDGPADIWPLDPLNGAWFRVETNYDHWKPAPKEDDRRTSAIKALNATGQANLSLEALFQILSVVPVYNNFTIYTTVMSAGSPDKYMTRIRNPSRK
Test: Inhibition of ARN14686 probe binding to human NAAA expressed in HEK293 cells preincubated for 2 hrs followed by ARN14686 probe addition and measured after 4 hrs by fluorescence assay
Format: cell-based
Conditions: time 6.0 hrs
Summary of the method: (§1)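 Lysosomal enrichment (0.5 mg/mL) from HEK293 cells overexpressing human NAAA was preincubated 2 h at 37 °C with compound at a final 20 μM (2% DMSO); DMSO-only controls were included. ARN14686 probe (20 μM) was then added at 37 °C for 15 min or 4 h. An Alexa Fluor 545 azide was attached by CuSO4/TCEP/TBTA click chemistry (2 h, 25 °C). Read-out was SDS-PAGE in-gel fluorescence at 532 nm, with Coomassie loading control.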

Row | Compound | inhibition
1 | CCOCc1cnc(O[C@H]2C[C@H]3CC[C@@H](C2)N3S(=O)(=O)c2c(C)n[nH]c2C)cn1 | inactive

Biological target: T1, N-acylethanolamine-hydrolyzing acid amidase (Homo sapiens)
Test: Inhibition of recombinant human NAAA expressed in HEK293 cells using PAMCA as fluorogenic substrate at 50 uM preincubated for 30 mins followed by substrate addition and measured after 50 mins by fluorescence assay relative to control
Format: cell-based
Conditions: not given
Summary of the method: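 Lysosomal-type enzyme-enriched lysate from HEK-293 cells stably expressing human NAAA (4 μg protein), preincubated 30 min with compound or 5% DMSO in 100 mM citrate/phosphate pH 4.5 with 3.0 mM DTT, 0.1% NP40, 0.05% BSA, 150 mM NaCl. Reaction started with PAMCA substrate (2 μM), run 50 min at 37 °C. Fluorescence read at ex 355/em 460 nm against enzyme-free background.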

Row | Compound | inhibition
2 | Cc1n[nH]c(C)c1S(=O)(=O)N1CC(Oc2cnccn2)C1 | < 10%
3 | Cc1n[nH]c(C)c1C(=O)N1CCC(Oc2cnccn2)CC1 | < 10%
4 | Cc1n[nH]c(C)c1S(=O)(=O)N1CCC(c2cnccn2)CC1 | < 10%
5 | Cc1n[nH]c(C)c1S(=O)(=O)N1[C@@H]2CC[C@H]1C[C@H](Oc1cnccn1)C2 | < 10%
6 | Cc1n[nH]c(C)c1S(=O)(=O)N[C@H]1CC[C@H](Oc2cnccn2)CC1 | < 10%
7 | Cc1n[nH]c(C)c1S(=O)(=O)N1CCC(Nc2cnccn2)CC1 | < 10%
8 | O=S(=O)(c1cn[nH]c1)N1CCC(Oc2cnccn2)CC1 | < 10%
9 | Cc1n[nH]c(C)c1S(=O)(=O)N1CCC(Cc2cnccn2)CC1 | < 10%
10 | Cc1n[nH]c(C)c1S(=O)(=O)N1C[C@H]2CCC[C@@H](C1)[C@H]2Oc1cnccn1 | < 10%

Second part, the compound after the results:

Row | inhibition | Compound
11 | < 10% | Cc1noc(C)c1S(=O)(=O)N1CCC(Oc2cnccn2)CC1
12 | < 10% | Cc1n[nH]cc1S(=O)(=O)N1CCC(Oc2cnccn2)CC1
13 | < 10% | COc1n[nH]c(C)c1S(=O)(=O)N1CCC(Oc2cnccn2)CC1
14 | < 10% | Cc1nn(C)c(C)c1S(=O)(=O)N1CCC(Oc2cnccn2)CC1
15 | < 10% | Cc1cnn(C)c1S(=O)(=O)N1CCC(Oc2cnccn2)CC1

Biological target: T1, N-acylethanolamine-hydrolyzing acid amidase (Homo sapiens)
Test: Inhibition of ARN14686 probe binding to human NAAA expressed in HEK293 cells preincubated for 2 hrs followed by ARN14686 probe addition and measured after 15 mins by fluorescence assay
Format: cell-based
Conditions: time 135.0 min
Summary of the method: as §1

Row | Compound | inhibition
16 | CCOCc1cnc(O[C@H]2C[C@H]3CC[C@@H](C2)N3S(=O)(=O)c2c(C)n[nH]c2C)cn1 | Active
